Bioassay records as filed in PubChem BioAssay.
ERAP1 inh: inhibitors of human ERAP1 aminopeptidase | 340,000 compounds, 0.15% hits | recombinant ERAP1, Leu-AMC fluorescence, 60 min | inhibition, % at 10.7 µM;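 active = mean replicate inhibition of at least 30%, or all replicates individually reaching that 30% level; inactive = mean below 30% and not every replicate reaching it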;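 also: 0% = neutral control wells and 100% = L-leucinethiol positive control wells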
E-sel inducer: E-selectin induction on HUVECs; HUVEC E-selectin immunofluorescence imaging; normalized: neutral wells 0, TNF-alpha wells 100; activation, % at 7.58 µM; 260,000 compounds, 0.37% hits;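 active = mean E-selectin-positive cell signal at least 10% of the positive control, reached in at least 60% of replicates, without over 20% cell loss; inconclusive = no rule given, readout overlaps actives, possibly toxicity-flagged; inactive = the rest, including those meeting only one limit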
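Read-out basis: % PE-positive cells; Test system: HUVEC primary endothelial cells; Technique: immunofluorescence imaging; Dosing: single-point compound dose.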
DENV2 CPE: protects cells from dengue virus 2 cytopathic effect | AID 651640 | CPE inhibition, % at 9.99 µM | DENV2-infected cells, cytopathic effect rescue, plate reader | 350,000 compounds, 1.7% hits; in the data active = CPE inhibition above about 20%, passing the limit was not always enough; inconclusive = no clear call, values can overlap the other calls; tested in BHK-21 cells;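 also: 0% = median of neutral control wells and 100% = median of positive control wells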
miR122 inh: miR-122 inhibition in Huh7 cells; Huh7 miR-122 Renilla luciferase sensor, 48 h; neutral wells = 0, positive control = 100; activation (reporter increase), % at 12.5 µM; 340,000 compounds, 0.3% hits;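 active = mean replicate activation score at least 90 and every replicate individually at or above 90; inconclusive = only one of the two criteria met; inactive = neither criterion met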;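 also: higher luciferase means less miR-122 activity so hits act as miR-122 inhibitors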
GSIS activator: GLuc luminescence reporter in INS-1E cells, primary screen for activators of glucose-dependent secretion of insulin; 370,000 compounds, 0.61% hits; AID 743287; activation, % at 16.6 µM; INS-1E GLuc reporter insulin secretion, 2-3 h;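 active = lowest replicate activation of at least 40%, so every replicate reaches that level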;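 also: 0% = median of neutral control wells and 100% = median of IBMX positive control wells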
CFTR F508del cor: CFTR F508del correction in bronchial cells; 350,000 compounds, 0.36% hits; activity (quench increase), % at 7.58 µM; AID 720511; CFBE cells, YFP halide quenching; stimulated with forskolin plus potentiator P3; % fluorescence drop versus neutral controls;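 active = mean added fluorescence quench of at least 8% versus neutral control, with both replicates also reaching 8%; inconclusive = only one of the mean or replicate conditions met; inactive = mean below 8% and not both replicates reaching 8%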;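 also: cells transiently co-express mutant CFTR-F508del with the halide-sensitive YFP; corrector assay measuring rescue of mutant channel to the surface after 24 h compound exposure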
miR-27b select: miR-27b effect in Huh7 as miR-122 inhibitor selectivity check | shares compounds with miR122 inh | Huh7 miR-27b levels, qRT-PCR, 48 h | relative miR-27b level (unnormalised ratio), ratio at 35 µM | 35 tested, under 10 active | AID 687039;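 active = compounds lowering miR-27b whose fitted half-maximal dose is at most twice their top tested dose; inconclusive = flat curve with moderate drop, or poor fit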
An asterisk follows results filed as active; ? = inconclusive; / = no result given; [ ] = another dose, or the depositor's remark. Sampled rows, rich in hits. Any-hit rate of the full collection: about 2.6%.

SMILES	ERAP1 inh	E-sel inducer	DENV2 CPE	miR122 inh	GSIS activator	CFTR F508del cor	miR-27b select
O=C(Nc1cccc(Cl)c1)c1cnn2cccnc12	/	/	/	3	58*	/	/
CC1=Nc2cc(C(=O)O)ccc2Sc2ccc(Br)cc21	-1	4	9	-3	12	-3	/
CN1C(=O)c2cc(NC(=O)NC3CCCC3)ccc2OC[C@H]2O[C@H](CC(=O)O)CC[C@H]21	-1	0	8	-22[16.7 µM]	0	-1	/
CO[C@H]1CN(C)C(=O)c2ccc(NC(=O)c3ccc(F)cc3)cc2OC[C@@H](C)N(C(=O)CN(C)C)C[C@H]1C	/	0	/	8[16.7 µM]	11	1	/
C[C@@H]1CN([C@@H](C)CO)C(=O)c2cc(NC(=O)Nc3ccc(F)cc3)ccc2O[C@@H](C)CCCCO[C@@H]1CN(C)C(=O)C1CCCCC1	2	0	-2	15[16.7 µM]	-10	-4	/
Cc1cc(Cl)c(Cl)cc1S(=O)(=O)NCCCn1ccnc1	0	1	?	132*	-6	2	0.87
COCC1=C2[C@@H](c3ccccc3)OB(O)C[C@@H]2[C@@H]2C(=O)N(Cc3ccccc3)C(=O)[C@@H]2C1	-1	/	6	/	/	0	/
C[C@H](CO)N1C[C@H](C)[C@H](CN(C)C(=O)Nc2ccc3c(c2)OCO3)OCCCC[C@H](C)Oc2ccc(NC(=O)NC3CCCCC3)cc2C1=O	/	0	3	-5[16.7 µM]	3	-2	/
Cc1nc(CNS(=O)(=O)c2cccc(F)c2)cs1	/	/	/	0	12	/	/
C[C@@H]1CN([C@H](C)CO)C(=O)c2cccc(NS(=O)(=O)c3cccs3)c2O[C@@H]1CN(C)Cc1ccc(C(F)(F)F)cc1	-1	-2	-5	61[16.7 µM]	-8	2	/
Cc1ccc(C)c(S(=O)(=O)Nc2ccc3cn[nH]c3c2)c1	-3	/	-1	153*	-1	6	1.3
Cc1cc(C(C)(C)C)cc(S(=O)(=O)NCCO)c1C	/	/	/	93*	/	/	0.94
Cc1noc(C)c1NC(=O)Nc1ccc2c(c1)C(=O)N([C@H](C)CO)C[C@@H](C)[C@H](CN(C)C(=O)Nc1ccccc1)O2	/	0	/	3[16.7 µM]	28	0	/
CN1C(=O)c2cccc3c(S(=O)(=O)NCCc4ccccc4)ccc1c23	3	/	-1	117*	-13	-3	0.64
Cc1cc(C)c(C)c(S(=O)(=O)NC2CCCCC2)c1C	-2	0	2	93*	-3	1	0.68
Cc1ccc(S(=O)(=O)Nc2ccc3c4c(cccc24)CC3)c(C)c1	/	/	/	198*	/	/	0.65
C/C=C/c1ccc2c(c1)O[C@@H](CN(C)C(=O)C1CCOCC1)[C@@H](C)CN([C@@H](C)CO)S2(=O)=O	-1	0	-9	-4[16.7 µM]	-10	0	/
CCOc1ccc(C)cc1S(=O)(=O)NC1CCCCC1	/	/	/	283*	/	/	0.52
O=C(Nc1ccc(N2CCOCC2)c(S(=O)(=O)Nc2cc(Cl)ccc2Cl)c1)c1cccnc1	/	0	-4	325*	6	0	0.99
CN1C[C@H]2CON(C)[C@H]2C[C@H]1c1cccc(-c2ccc(C#N)cc2)c1	0	-1	6	-8	-4	3	/
Cc1noc(C)c1NC(=O)N(C)C[C@H]1OCCCC[C@H](C)Oc2ccc(NS(=O)(=O)c3cccs3)cc2C(=O)N([C@@H](C)CO)C[C@H]1C	0	2	-5	2[16.7 µM]	6	-2	/
COc1cc(C)c(C(C)C)cc1S(=O)(=O)n1cnc(C)c1	5	0	0	152*	2	-2	0.91
Cc1noc(C)c1NC(=O)Nc1ccc2c(c1)CC(=O)N([C@H](C)CO)C[C@H](C)[C@@H](CN(C)S(=O)(=O)c1ccc(F)cc1)O2	-1	0	-2	-3[16.7 µM]	-5	-3	/
Nc1c(S(=O)(=O)c2cccs2)c2nc3ccccc3nc2n1Cc1ccccc1	/	/	/	321*	/	/	0.43
Cc1cccc(NS(=O)(=O)c2cc3c(cc2C)NC(=O)CO3)c1	3	0	-1	107*	6	-3	0.69
O=C(Nc1ccc(Cl)cn1)c1ccccc1[N+](=O)[O-]	-5	/	10	40	12	6	/
COc1ccc(C)cc1NS(=O)(=O)c1ccc2c(c1)N(C)CCO2	-2	/	3	149*	0	-1	1.2
CCOc1ccccc1N1CCN(C(=O)c2cccc(-c3ccc(O)cc3)c2)CC1	0	/	/	156*	/	/	0.84
